Data published in ChEMBL document CHEMBL2010655, “Chemical constituents from the aerial parts of Aster koraiensis with protein glycation and aldose reductase inhibitory activities” (J Nat Prod, 2012).

Molecular target: Aldo-keto reductase family 1 member B1 (Rattus norvegicus, UniProt P07943)
Test: Inhibition of Sprague-Dawley rat lens aldose reductase

Row | SMILES | IC50 [µM]
1 | C/C=C/C#CC#C[C@H](O)CCO [GYMNASTERKOREAYNE A] | > 30
2 | CC1=CC[C@H](O)[C@]2(C)[C@H]1[C@@H](O[C@@H]1O[C@H](CO)[C@@H](O)[C@H](O)[C@H]1O)[C@H](C(C)(C)O)C[C@H]2OC(=O)/C=C/c1ccc(O)cc1 | > 30
3 | CC1=CC[C@@H](O)[C@]2(C)[C@@H](OC(=O)/C=C/c3ccc(O)cc3)C[C@@H](C(C)C)[C@@H](O[C@@H]3O[C@H](CO)[C@@H](O)[C@H](O)[C@H]3O)[C@@H]12 | > 30
4 | C/C=C/C#CC#CCCCO[C@@H]1O[C@H](CO)[C@@H](O)[C@H](O)[C@H]1O | > 30
5 | C=CCc1ccc(O[C@@H]2O[C@H](CO)[C@@H](O)[C@H](O)[C@H]2O)c(OC)c1 [CITRUSIN C] | > 30
6 | CC[C@H](/C=C/[C@@H](C)[C@H]1CC[C@H]2C3=CC[C@H]4C[C@@H](O)CC[C@]4(C)[C@H]3CC[C@]12C)C(C)C | > 30
7 | C=C(CO[C@@H]1O[C@H](CO)[C@@H](O)[C@H](O)[C@H]1O)[C@H]1Oc2cc(C(C)=O)c(O)cc2[C@@H]1OC | > 30
8 | N=C(N)NN [PIMAGEDINE] | > 30
9 | CC[C@H](CC[C@@H](C)[C@H]1CC[C@H]2[C@@H]3CC=C4C[C@@H](O[C@@H]5O[C@H](CO)[C@@H](O)[C@H](O)[C@H]5O)CC[C@]4(C)[C@H]3CC[C@]12C)C(C)C [SITOGLUSIDE] | > 30

Results, then the compound that gave them:

Row | IC50 [µM] | SMILES
10 | > 30 | C=CCCCCC/C=C/[C@H](O)C#CC#C[C@@H](O)[C@H](C)O [GYMNASTERKOREAYNE E]
11 | 0.95 | O=C(/C=C/c1ccc(O)c(O)c1)O[C@@H]1C[C@](O)(C(=O)O)C[C@@H](O)[C@H]1O [CHLOROGENIC ACID]
12 | 0.32 | O=c1c(O[C@@H]2OC[C@H](O)[C@H](O)[C@H]2O)c(-c2ccc(O)c(O)c2)oc2cc(O)cc(O)c12 [GUAJAVERIN]
13 | 12.1 | COc1cc(-c2oc3cc(O)cc(O)c3c(=O)c2O[C@@H]2O[C@H](CO[C@@H]3O[C@@H](C)[C@H](O)[C@@H](O)[C@H]3O)[C@@H](O)[C@H](O)[C@H]2O)ccc1O [NARCISSIN]
14 | 11.3 | C[C@@H]1O[C@@H](OC[C@H]2O[C@@H](Oc3c(-c4ccc(O)cc4)oc4cc(O)cc(O)c4c3=O)[C@H](O)[C@@H](O)[C@@H]2O)[C@H](O)[C@H](O)[C@H]1O [NICOTIFLOROSIDE]
15 | 4.4 | O=c1c(O[C@@H]2O[C@H](CO)[C@@H](O)[C@H](O)[C@H]2O)c(-c2ccc(O)c(O)c2)oc2cc(O)cc(O)c12 [ISOQUERCETIN]
16 | 2.3 | O=C(/C=C/c1ccc(O)c(O)c1)O[C@H]1[C@H](O)C[C@](O)(C(=O)O)C[C@H]1OC(=O)/C=C/c1ccc(O)c(O)c1
17 | 9.3 | COc1cc(-c2oc3cc(O)cc(O)c3c(=O)c2O[C@@H]2O[C@H](CO)[C@@H](O)[C@H](O)[C@H]2O)ccc1O (stereo in doubt; 7)

System: not listed separately
Test: Inhibition of advanced glycation end-products formation after 14 days by spectrofluorimetry
Format: physicochemical
Procedure, shortened: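 Glycation end-product formation measured by an established literature method. Fluorescent reaction products read spectrofluorometrically after a 14-day incubation. Aminoguanidine served as the positive control. Triplicate experiments, reported as mean ± SD. IC50 calculated from the dose–inhibition curve.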

Row | SMILES | IC50 [µM]
18 | C/C=C/C#CC#C[C@H](O)CCO [GYMNASTERKOREAYNE A] | > 50
19 | CC(/C=C1\SC(=S)N(CC(=O)O)C1=O)=C\c1ccccc1 | > 50
20 | CC1=CC[C@H](O)[C@]2(C)[C@H]1[C@@H](O[C@@H]1O[C@H](CO)[C@@H](O)[C@H](O)[C@H]1O)[C@H](C(C)(C)O)C[C@H]2OC(=O)/C=C/c1ccc(O)cc1 | > 50
21 | CC1=CC[C@@H](O)[C@]2(C)[C@@H](OC(=O)/C=C/c3ccc(O)cc3)C[C@@H](C(C)C)[C@@H](O[C@@H]3O[C@H](CO)[C@@H](O)[C@H](O)[C@H]3O)[C@@H]12 | > 50
22 | C/C=C/C#CC#CCCCO[C@@H]1O[C@H](CO)[C@@H](O)[C@H](O)[C@H]1O | > 50
23 | C=CCc1ccc(O[C@@H]2O[C@H](CO)[C@@H](O)[C@H](O)[C@H]2O)c(OC)c1 [CITRUSIN C] | > 50
24 | CC[C@H](/C=C/[C@@H](C)[C@H]1CC[C@H]2C3=CC[C@H]4C[C@@H](O)CC[C@]4(C)[C@H]3CC[C@]12C)C(C)C | > 50
25 | C=C(CO[C@@H]1O[C@H](CO)[C@@H](O)[C@H](O)[C@H]1O)[C@H]1Oc2cc(C(C)=O)c(O)cc2[C@@H]1OC | > 50
26 | N=C(N)NN [PIMAGEDINE] | 966
27 | CC[C@H](CC[C@@H](C)[C@H]1CC[C@H]2[C@@H]3CC=C4C[C@@H](O[C@@H]5O[C@H](CO)[C@@H](O)[C@H](O)[C@H]5O)CC[C@]4(C)[C@H]3CC[C@]12C)C(C)C [SITOGLUSIDE] | > 50

Results, then the compound that gave them:

Row | IC50 [µM] | SMILES
28 | > 50 | C=CCCCCC/C=C/[C@H](O)C#CC#C[C@@H](O)[C@H](C)O [GYMNASTERKOREAYNE E]
29 | > 50 | O=C(/C=C/c1ccc(O)c(O)c1)O[C@@H]1C[C@](O)(C(=O)O)C[C@@H](O)[C@H]1O [CHLOROGENIC ACID]
30 | 9 | O=c1c(O[C@@H]2OC[C@H](O)[C@H](O)[C@H]2O)c(-c2ccc(O)c(O)c2)oc2cc(O)cc(O)c12 [GUAJAVERIN]
31 | > 50 | COc1cc(-c2oc3cc(O)cc(O)c3c(=O)c2O[C@@H]2O[C@H](CO[C@@H]3O[C@@H](C)[C@H](O)[C@@H](O)[C@H]3O)[C@@H](O)[C@H](O)[C@H]2O)ccc1O [NARCISSIN]
32 | > 50 | C[C@@H]1O[C@@H](OC[C@H]2O[C@@H](Oc3c(-c4ccc(O)cc4)oc4cc(O)cc(O)c4c3=O)[C@H](O)[C@@H](O)[C@@H]2O)[C@H](O)[C@H](O)[C@H]1O [NICOTIFLOROSIDE]
33 | 9.2 | O=c1c(O[C@@H]2O[C@H](CO)[C@@H](O)[C@H](O)[C@H]2O)c(-c2ccc(O)c(O)c2)oc2cc(O)cc(O)c12 [ISOQUERCETIN]
34 | 6.6 | O=C(/C=C/c1ccc(O)c(O)c1)O[C@@H]1C[C@](O)(C(=O)O)C[C@@H](OC(=O)/C=C/c2ccc(O)c(O)c2)[C@H]1O
35 | 6.4 | O=C(/C=C/c1ccc(O)c(O)c1)O[C@H]1[C@H](O)C[C@](O)(C(=O)O)C[C@H]1OC(=O)/C=C/c1ccc(O)c(O)c1
36 | 44.4 | COc1cc(-c2oc3cc(O)cc(O)c3c(=O)c2O[C@@H]2O[C@H](CO)[C@@H](O)[C@H](O)[C@H]2O)ccc1O (stereo in doubt; 7)
